# Source: PubChem BioAssay
# PAFAH2 FP inh – PAFAH2 (human) inhibition | Q99487 | recombinant PAFAH2, FP-rhodamine activity probe, fluorescence polarization | inhibition, % at 3.39 µM | 340,000 compounds, 0.99% hits | AID 492956;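 active = inhibition above the mean over all tested compounds plus 3 SD, cut at about 30% in these data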;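 note: inhibitors block probe labeling of enzyme so polarization drops; 0% = enzyme with DMSO and 100% = wells lacking PAFAH2 protein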
# Apaf-1 inh – blocks human Apaf-1 apoptosome activity | O14727 | 330,000 compounds, 0.71% hits | inhibition, % at 20 µM | AID 489030 | reconstituted apoptosome caspase-3 activity, DEVD-Rh110 fluorescence; active = inhibition of at least 40% at 20 µM;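 note: plate controls were DMSO wells for no effect and DEVD-CHO caspase inhibitor wells for full effect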
#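 System – cell-free apoptosome with Apaf-1, procaspase-3 and caspase-9 · Buffer or medium – pH 7.5 Hepes buffer with CHAPS, BSA, DTT · Also added – cytochrome c with DEVD-Rh110 · Times – 30 min compound preincubation, 50 min activation, room temperature · Technique – Rh110 fluorescence intensity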
# PAFAH1B2 FP inh – inhibitors of human PAFAH1B2. 340,000 compounds, 1.2% hits. recombinant PAFAH1B2, FP-rhodamine activity probe, fluorescence polarization. P68402. inhibition, % at 3.39 µM. AID 492953;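 active = inhibition above the mean of all tested compounds plus 3 SD, cut at about 24% in these data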;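 note: 0% = enzyme with DMSO and 100% = wells lacking PAFAH1B2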
# Target sequence (P68402 whole entry, looked up): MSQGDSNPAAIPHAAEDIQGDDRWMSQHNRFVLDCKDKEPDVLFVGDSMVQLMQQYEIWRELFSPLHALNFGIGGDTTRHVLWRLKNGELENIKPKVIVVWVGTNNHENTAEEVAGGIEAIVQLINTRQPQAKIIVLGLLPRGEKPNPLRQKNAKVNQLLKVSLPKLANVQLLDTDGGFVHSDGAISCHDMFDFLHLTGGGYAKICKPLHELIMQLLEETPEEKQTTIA
# PAFAH1B3 inh – inhibitors of human PAFAH1B3; Q15102; recombinant PAFAH1B3, FP-rhodamine probe, fluorescence polarization; inhibition, % at 3.39 µM; 340,000 compounds, 0.28% hits;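 active = inhibition above the screen-wide average of all tested compounds plus 3 SD, cut at about 25% in these data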;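 note: 0% = enzyme with DMSO only and 100% = wells lacking PAFAH1B3 protein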
# Target sequence (Q15102 whole entry, looked up): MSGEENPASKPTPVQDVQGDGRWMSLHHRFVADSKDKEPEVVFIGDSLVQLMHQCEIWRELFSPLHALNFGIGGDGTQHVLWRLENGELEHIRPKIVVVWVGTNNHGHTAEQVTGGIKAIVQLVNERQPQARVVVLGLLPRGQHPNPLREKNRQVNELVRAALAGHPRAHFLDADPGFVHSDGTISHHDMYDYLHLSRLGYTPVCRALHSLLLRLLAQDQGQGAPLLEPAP
# pPAFAH inh – inhibitors of human plasma PAF acetylhydrolase (pPAFAH); recombinant pPAFAH, FP-rhodamine probe fluorescence polarization; 330,000 compounds, 1.5% hits; inhibition, % at 3.39 µM; AID 463082; Q13093;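 active = inhibition above the mean inhibition across the screen plus 3 SD, cut at about 25% in these data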;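 note: inhibitors block binding of the rhodamine activity-based probe so polarization drops; 0% = enzyme with DMSO and 100% = wells lacking pPAFAH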
# PREPL inhibitor – inhibits the human prolyl oligopeptidase-like enzyme. Q4J6C6. recombinant PREPL, fluorescence polarization activity-based probe. inhibition, % at 5.96 µM. 320,000 compounds, 0.68% hits. AID 2751; in the data active = inhibition above about 43%;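 note: 0% = enzyme with DMSO and 100% = wells lacking enzyme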
# PAFAH2 FP conf – confirmation of human PAFAH2 inhibitors; recombinant PAFAH2, FP-rhodamine activity probe, fluorescence polarization; inhibition, % at 3.39 µM; AID 493030; 2,300 compounds, 65% hits; shares compounds with PAFAH2 FP inh;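 active = mean inhibition over three repeats above a set limit taken from the earlier primary screen, cut at about 30% in these data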;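 note: inhibitor blocks binding of rhodamine activity probe so polarization falls; 0% = enzyme with DMSO and 100% = wells lacking PAFAH2 protein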
# The depositor's hits bear a star; . = no result given. In the library only some 3.5% were active in any assay of this set; here they are far more common.
SMILES,PAFAH2 FP inh,Apaf-1 inh,PAFAH1B2 FP inh,PAFAH1B3 inh,pPAFAH inh,PREPL inhibitor,PAFAH2 FP conf
CCN(CC(=O)Nc1ccc2c(c1)OCCO2)CC(=O)Nc1ccc(C)c(S(=O)(=O)N(C)C)c1,7,-1,0,1,6,6,.
Nc1ccc(C(=O)OCC(=O)NC(=O)c2ccccc2)cc1[N+](=O)[O-],38*,10,-3,5,6,10,22
CC1(C)CC(=O)c2cc3c(nc2C1)CC(C)(C)CC3=O,50*,7,9,1,3,4,34*
CCCSC1=N/C(=C\c2ccc([N+](=O)[O-])o2)C(=O)S1,40*,.,7,17,.,.,20
C/C(=N\NC(=S)NCC(C)(C)C)c1cc(F)cc(F)c1O,33*,-23,7,21,9,-2,14
O=C(COC(=O)/C=C/c1ccc(S(=O)(=O)N2CCOCC2)cc1)NCc1ccccc1,49*,-10,0,2,3,10,30*
CCC(=O)OCC(=O)Nc1cc([N+](=O)[O-])ccc1OC,-3,-24,0,1,4,5,.
CCCCN(C(=O)CCN1C(=O)C2CC=CCC2C1=O)c1c(N)n(CCCC)c(=O)[nH]c1=O (centres undefined),0,.,5,1,.,.,.
Cc1ccc(NC(=O)COC(=O)c2ccc3c(c2)OCCO3)cc1S(=O)(=O)N1CCOCC1,81*,28,-2,4,9,-6,74*
Cc1ccc(S(=O)(=O)Nc2c(C)n(C)n(-c3ccccc3)c2=O)cc1C(=O)NCc1ccco1,5,.,3,10,.,.,.
O=C(COC(=O)CCc1c[nH]c(=O)[nH]1)Nc1cccc(Cl)c1,35*,-9,-3,-9,-3,4,29
Cn1c(=O)[nH]c(=O)c2c1nc(NC1CCCCC1)n2Cc1ccccc1,2,4,7,5,3,3,.
CCCCNc1cc(C(=O)O)cc(S(N)(=O)=O)c1Oc1ccccc1,6,-4,16,15,6,-8,.
CCN1CCCC1CNC(=O)Cn1cc(C)c(=O)[nH]c1=O (centres undefined),0,.,0,4,.,.,.
O=C(CN1CCN(C(=O)CNC(=O)c2ccc3c(c2)OCO3)CC1)Nc1ccc(F)cc1,2,-3,8,4,0,-3,.
Cn1c(=O)c2nc(Cl)c(-c3ccccc3)nc2n(C)c1=O,33*,-3,-1,2,-3,1,38*
CC(=O)Nc1ccc(OC(=O)Cc2ccc(Cl)cc2)cc1,-10,2,17,7,12,-3,.
Cc1ccc(C2NC(=NCc3ccccc3)Nc3nc(C)cc(=O)n32)cc1 (centres undefined),-1,4,4,3,7,-28,.
COc1ccc(OC)c(/C=C2\SC(=S)N(C(C(=O)O)c3ccccc3)C2=O)c1 (centres undefined),32*,-4,0,6,4,-11,15
CCN(CC)c1ccc(C(=O)OCC(=O)Nc2cc3oc4ccccc4c3cc2OC)cc1,3,1,1,-2,-7,9,.
CC1CCCC(C)N1C(=O)Cn1nnc(-c2ccccc2)n1 (centres undefined),-3,0,5,4,6,1,.
COc1cc(OC)cc(-c2nnc(Nc3nc4c(F)cccc4s3)o2)c1,36*,10,11,13,24,4,31*
COc1cccc(/C=C/C(=O)OCC(=O)Nc2cccc(S(=O)(=O)N3CCCCC3)c2)c1OC,39*,-3,-1,-1,4,8,55*
CCOC(=O)c1ccc2ncc(C(=O)OCC)c(NCCN3CCOCC3)c2c1,2,-1,-2,7,7,9,.
NS(=O)(=O)c1cccc(NC(=O)c2ccccc2NS(=O)(=O)c2ccc(F)cc2)c1,42*,2,5,-1,9,11,47*
SMILES,PAFAH2 FP inh,Apaf-1 inh,PAFAH1B2 FP inh,PAFAH1B3 inh,pPAFAH inh,PREPL inhibitor,PAFAH2 FP conf
COC(=O)Nc1cc(C(=O)c2ccc(Cl)cc2Cl)c[nH]1,12,5,-2,1,1,-7,.
S=C(NCCCN1CCOCC1)N1CCN(c2nc(-c3ccccc3)cs2)CC1,-4,5,3,5,5,37,.
N#Cc1c(-c2ccccc2)ccn(Cc2ccc(Cl)cc2)c1=O,2,-32,-1,-1,4,-8,.
COc1ccc(C2OC(=O)c3ccccc3S2)cc1 (centres undefined),86*,29,3,5,4,23,78*
Cc1ccc(C(=O)OCC(=O)NC2CCCCC2)o1,68*,-6,4,5,8,10,46*
O=C(COC(=O)c1ccccc1O)Nc1cc(S(=O)(=O)N2CCCCCC2)ccc1Cl,2,5,2,3,6,12,.
CC(=O)c1cccc(NC(=O)COC(=O)c2ccc3c(c2)OCCO3)c1,84*,-32,3,8,7,-6,71*
Cc1ccc(C(=O)OCC(=O)NCc2ccc(Cl)cc2Cl)o1,56*,3,8,1,4,-6,42*
CCc1sc(/C=C(/C#N)C(N)=S)cc1[N+](=O)[O-],31*,.,12,10,.,.,25
CC(NC(=O)COC(=O)/C=C/c1ccc2c(c1)OCO2)c1ccccc1 (centres undefined),47*,3,7,1,1,5,38*
Cc1nnc(SCC(=O)c2c(N)n(C3CC3)c(=O)[nH]c2=O)n1C,-5,-9,7,1,2,9,.
O=C(CN1C(=O)NC(c2ccccc2)(c2ccccc2)C1=O)Nc1ccc(N2CCOCC2)cc1,3,6,5,8,3,28,.
Brc1cccc(/C=N/Nc2nc(N3CCCCC3)nc(N3CCCCC3)n2)c1,.,6,.,.,1,-1,.
O=C(CSc1nnc(-c2ccccc2Cl)o1)N1CCCC1,1,-6,-5,-2,3,3,.
CCN1CCN(S(=O)(=O)c2c(C)cc(C)cc2C)CC1,0,-2,5,2,-2,-1,.
O=C(COC(=O)c1c[nH]c2ccccc12)NC1CCCC1,72*,5,5,10,14,7,68*
CN(C)CCCn1c2c(c(SCC(=O)Nc3ccc4c(c3)OCO4)nc1=O)CCC2,4,0,5,9,1,7,.
